Calls of active or inactive are those of the source. The rule behind the calls is not given here.
Tests used:
Oocyte = experiment: Inhibition of 1-methyladenine-stimulated meiotic maturation in Asterina pectinifera immature oocytes assessed as germinal vesicle breakdown at 100 uM after 60 mins; format: functional, cell-based; conditions: Patiria pectinifera
Outline: (§1)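 Immature oocytes from wild-caught Asterina pectinifera ovaries, 100 cells/mL; DMSO-dissolved sample added, held on ice 10 min, then 1-MeAde (1.25 µM, as added) added; incubated 20 °C for 60 min; germinal vesicle state scored under inverted microscope.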

Sus scrofa = organism: Sus scrofa; experiment: Inhibition of pig brain microtubule assembly at 100 uM
Outline: (§2)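 Microtubule protein purified from fresh porcine brain by repeated polymerization/depolymerization cycles in 100 mM MES, 1 mM EGTA, 0.5 mM MgCl2, 1 mM GTP, 1 mM 2-mercaptoethanol, pH 6.5; 1.3 mg/mL protein; DMSO-dissolved sample (final DMSO <2%); assembly followed by turbidity at 400 nm, 37 °C.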

[1] = Inhibition of 1-methyladenine-stimulated meiotic maturation in Asterina pectinifera immature oocytes assessed as germinal vesicle breakdown after 60 mins; format: functional, cell-based, Patiria pectinifera; conditions: oocyte; outline: as §1
[2] = Inhibition of pig brain microtubule assembly; set-up: species or system Sus scrofa; outline: as §2

Compound | Activity (Oocyte) | Activity (Sus scrofa) | IC50 [1] | IC50 [2]
COc1cc(Br)cc(Br)c1Oc1c(Br)ccc(Br)c1O | inactive | inactive | – | –
Oc1cc(Br)c(Br)c(Br)c1Oc1c(Br)ccc(Br)c1O | – | – | 4.2 µM | 20.9 µM
Oc1c(Br)cc(Br)cc1Oc1c(O)c(Br)c(Br)c(Br)c1Br | – | – | 3.6 µM | 29.6 µM
COc1cc(Br)cc(Br)c1Oc1cc(Br)cc(Br)c1OC | inactive | inactive | – | –
COc1cc(Br)c(Br)c(Br)c1Oc1cc(Br)cc(Br)c1OC | inactive | inactive | – | –
Oc1c(Br)cc(Br)cc1Oc1ccc(Br)cc1Br | inactive | inactive | – | –
COc1c(Br)c(Br)cc(Br)c1Oc1cc(Br)cc(Br)c1O | inactive | inactive | – | –
COc1cc(Br)cc(Br)c1Oc1cc(Br)cc(Br)c1O | inactive | inactive | – | –
COc1c(Br)c(Br)c(Br)c(Br)c1Oc1cc(Br)cc(Br)c1O | inactive | inactive | – | –
COc1cc(Br)c(Br)c(Br)c1Oc1cc(Br)cc(Br)c1O | inactive | inactive | – | –
Oc1c(Br)cc(Br)cc1Oc1c(Br)cc(Br)c(Br)c1O | – | – | 4.2 µM | 33.5 µM

From ChEMBL document CHEMBL1146516, “Isolation and characterization of polybrominated diphenyl ethers as inhibitors of microtubule assembly from the marine sponge Phyllospongia dendyi collected at Palau” (J Nat Prod, 2004)
